Test system: HeLa cell–derived xenografts
Test: Xenograft tumor assay
Assay type: in vivo, mice
Settings: iJMJD6 25 mg/kg or JQ1 50 mg/kg alone or in combination, i.p. every other day
How it was run: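 Female BALB/c nude mice inoculated with HeLa cells, randomized, and injected i.p. every other day with DMSO or test compound at indicated doses. Tumour growth curves and endpoint tumour weights recorded (mean ±SEM); tumour lysates immunoblotted.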

Question: How did the tumor suppressive effect turn out when `Cc1sc2c(c1C)C(c1ccc(Cl)cc1)=N[C@@H](CC(=O)OC(C)(C)C)c1nnc(C)n1-2` [JQ1] was run?
Answer: Its tumor suppressive effect is “readily seen”.

Source: PMC9407455 (Proceedings of the National Academy of Sciences of the …, 2022)
